# bovine MsrA act: activators of bovine methionine sulfoxide reductase A | hit rate 0.3% among 360,000 | activation, % at 10.6 µM | purified bovine MsrA, absorbance read-out; in the data active = activation above about 7.5%;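 note: 0% = vehicle and 100% = reference activator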
# ASAP1 GAP inh: ASAP1 ArfGAP inhibition | Q9ULH1 | ASAP1-stimulated ARF1 GTP hydrolysis, GDP FP detection | inhibition, % at 16.5 µM | hit rate 0.19% among 360,000; in the data active = inhibition above about 25%;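 note: 0% = vehicle with enzyme and substrate and 100% = no enzyme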
# Target sequence (Q9ULH1 325-724 limits assumed): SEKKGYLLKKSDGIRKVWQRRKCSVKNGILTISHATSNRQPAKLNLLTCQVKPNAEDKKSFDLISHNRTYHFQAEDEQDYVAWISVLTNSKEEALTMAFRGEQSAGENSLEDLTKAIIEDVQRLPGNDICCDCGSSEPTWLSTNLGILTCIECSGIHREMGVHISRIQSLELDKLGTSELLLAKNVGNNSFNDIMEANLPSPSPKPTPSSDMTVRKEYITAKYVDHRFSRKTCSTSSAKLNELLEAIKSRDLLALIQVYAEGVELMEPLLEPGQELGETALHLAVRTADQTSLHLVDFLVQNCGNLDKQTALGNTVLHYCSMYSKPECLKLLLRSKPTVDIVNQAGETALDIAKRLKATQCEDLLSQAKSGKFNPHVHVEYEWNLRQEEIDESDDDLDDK
# Rev-erbA mod: modulators of human Rev-erb alpha DNA binding; P20393; Rev-erbα–FITC-DNA binding, fluorescence polarization, 90 min; activity, % at 10 µM; hit rate 0.79% among 370,000; AID 1259318;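 active = activity above about 14%, limit read from the data; passing the limit was not always enough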;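 note: 0% = DMSO wells with 35 nM protein and 100% = DMSO wells with 750 nM protein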
# HGIII-sPLA2 inh: Inhibits HGIII-sPLA2 liposome hydrolysis, primary screen | QFRET BODIPY PC-A2 liposome hydrolysis, fluorescence | inhibition, % at 12.2 µM | hit rate 0.56% among 370,000 | AID 743126;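 active = inhibition above mean plus 3 SD of compounds lying within the high and low control bounds, cut at about 19% in these data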;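 note: 0% = median of test compound wells and 100% = no enzyme DMSO wells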
# ARFGAP1 inhibitor: inhibitors of rat ARFGAP1 | Arfgap1-stimulated ARF1 GTP hydrolysis, GDP FP detection | inhibition, % at 16.5 µM | hit rate 0.26% among 360,000 | AID 651572;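 active = inhibition above a per-plate limit, mean inhibition of low control wells plus 3 SD, cut at about 25% in these data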;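 note: 0% = DMSO wells with enzyme and 100% = wells lacking Arfgap1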
#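 Material: truncated rat Arfgap1 GAP domain; Incubation: compound-enzyme preincubation 20 min, reaction 120 min, detection 60 min, 25 °C; Read-out: percent inhibition of Arfgap1-stimulated GTP hydrolysis; Technique: FP, GDP Alexa 633 tracer displaced from anti-GDP antibody, 620/688 nm; Controls: No-Arfgap1 wells (100%) versus DMSO full-reaction wells (0%); Replication: single well per compound.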
# MsrA inh: inhibits bovine methionine sulfoxide reductase A; purified bovine MsrA, absorbance read-out; inhibition, % at 15.5 µM; hit rate 0.75% among 360,000; AID 651718; in the data active = inhibition above about 4.5%;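 note: 0% = vehicle wells with enzyme and 100% = reference inhibitor wells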
# ASAP1 inh confirm: ASAP1 inhibition confirmed; shares compounds with ASAP1 GAP inh; ASAP1-stimulated Arf1 GTPase, GDP fluorescence polarization; inhibition, % at 16.5 µM; hit rate 37% among 620;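 active = mean inhibition over triplicates exceeds the hit threshold derived for the earlier primary screening run, cut at about 25% in these data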
# Starred values were filed as active, the others as inactive; . = no result shown. Compounds with a hit are over-represented: about 2.7% of the library has one in this group of screens.
SMILES,bovine MsrA act,ASAP1 GAP inh,Rev-erbA mod,HGIII-sPLA2 inh,ARFGAP1 inhibitor,MsrA inh,ASAP1 inh confirm
O=C(NNS(=O)(=O)c1ccc(Cl)cc1)c1cc(-c2ccccc2)nc2ccccc12,-2,28*,-1,-41,5,0,15
CC1C(c2ccccc2)=Nn2c(=O)n(-c3ccccc3)c(=O)n21 (centres undefined),-2,-1,-5,0,-9,0,.
O=c1c2ccccc2nc(/C=C/c2cc(Br)ccc2O)n1CCO,-2,27*,7,-14,4,0,9
CCCCOC(=O)Sc1nc2ccccc2o1,-1,25*,7,5,-1,2,-1
CCN1C=C(Cc2cccs2)C2=C(C1)C(c1cccs1)C(C#N)=C(N)O2 (centres undefined),-3,25*,-1,-7,-4,3,7
Cc1cc(C)n2ncc(C(=O)Nc3ccc4c(c3)CCC4)c2n1,.,.,-5,0,.,.,.
Cc1c(C)c2c(OCC(=O)O)cc3c(c2oc1=O)CCC(C)(C)O3,-2,5,-3,-1,-3,2,.
COc1cc2sc(-c3ccc(S(C)(=O)=O)cc3)c(C#CCO)c2cc1OC,-15,30*,-4,-27,15,0,8
CCCCNS(=O)(=O)/C=C/c1ccc(F)cc1CNC(=O)OC(C)(C)C,.,.,-9,-6,.,.,.
COC1=C(Br)C(=O)c2nc(C)ccc2C1=O,0,27*,3,4,5,2,4
CCOc1ccc(NC(=S)NC(=O)/C=C/c2ccc(OC)c(OC)c2)c([N+](=O)[O-])c1,-7,35*,-12,7,-17,1,20
COc1cccc(NC(=O)N2CCN(c3cccc(C)c3)C(C)C2)c1 (centres undefined),5,-11,-3,-6,-12,0,.
c1nc(NCC2CCOC2)c2cc(-c3ccc4c(c3)OCO4)ccc2n1 (centres undefined),.,.,1,-2,.,.,.
CC(C)n1c(-c2ccc(C(C)(C)C)cc2)n[nH]c1=S,2,26*,6,6,13,-1,6
Nc1ccc2c(c1)C(=NO)c1cc([N+](=O)[O-])ccc1-2,-2,26*,3,-15,-5,1,18
CN1CCN(c2cc3c(cc2F)c(=O)c(C(=O)O)cn3-c2ccc(F)cc2)CC1,.,.,2,.,.,.,.
CCc1cccc2c(C(=O)CN3C(=O)NC(C)(c4cccc5ccccc45)C3=O)c[nH]c12 (centres undefined),-3,32*,6,-47,14,0,28*
O=C(CC1S/C(=N/N=C/C=C/c2ccccc2)NC1=O)Nc1ccc(Cl)c(Cl)c1 (centres undefined),-2,8,-5,0,8,0,.
CC(Sc1ccsc1[N+](=O)[O-])C(=O)NCc1ccccc1 (centres undefined),.,25*,-1,2,8,1,3
Cc1ccc(NC(=O)NC(=O)COc2ccc(Cl)cc2Cl)c(C)c1,-3,4,2,-4,-3,0,.
CCc1nnc(NC(=O)C2CCC(CNc3c(N4CCCCC4)c(=O)c3=O)CC2)s1 (centres undefined),-6,28*,2,3,5,1,0
CC1OC(Nc2cccc3ccccc23)C(O)C(O)C1O (centres undefined),-1,26*,-4,13,9,1,4
COc1ccc(C(=O)CSc2nc(=O)n(Cc3cccnc3)c3c2CCC3)cc1,-3,26*,4,-2,13,-1,2
CCCCCCn1cc(CN2CC=CS2(=O)=O)nn1,.,.,1,9,.,.,.
CCCCNC(=O)NC(C(=O)OC)C12CC3CC(CC(C3)C1)C2 (centres undefined),-1,30*,-7,7,13,0,-4
CC[C@H](CO)Oc1cc(NCc2ccc(Cl)c(Cl)c2)c2ncn(C(C)C)c2c1,-1,26*,-2,-7,14,2,16
O=C(N/N=C/c1cc(Br)c(O)c(Br)c1)c1cccnc1,-4,-1,-4,-1,2,4,.

# Bioassay records from PubChem.
